Consider 13 compounds from ChEMBL document CHEMBL1926588, “Sulfur and selenium derivatives of quinazoline and pyrido[2,3-d]pyrimidine: synthesis and study of their potential cytotoxic activity in vitro” (Eur J Med Chem, 2012).

Series [1] is described as follows: Cytotoxicity against human 184B5 cells after 72 hrs by MTT assay. It is filed as cell-based. Particulars: for GI50 at 72 h: 184B5 cells; for LC50 / TGI: 184b5, 72 h. The procedure, abridged:
(§1)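 MTT read-out after 72 h exposure at 37 °C in humidified 5% CO2, with five concentrations between 0.01 and 100. GI50 is 50% growth reduction versus untreated controls, TGI is complete growth inhibition, and LC50 is the concentration killing 50% of cells. Minimum three independent experiments.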
On the technique in general: Formazan colour is commonly taken as a measure of viable cells.

The test system of series [2] is MCF7. The experiment in a line: Cytotoxicity against human MCF7 cells after 72 hrs by MTT assay. It is filed as functional. Particulars: MCF7, 72 h. An outline of the steps:
as §1

The nature of series [3]: Cytotoxicity against human HTB-54 cells after 72 hrs by MTT assay. The format is functional. Particulars: HTB-54, 72 h; for CC50: read-out: LC50 (the source's name). An outline of the steps: as §1
Series [4] is described as follows: Cytotoxicity against human BEAS2B cells after 72 hrs by MTT assay. It is filed as cell-based, BEAS-2B. Conditions: for GI50 at 72 h: BEAS2B cells; for LC50 / TGI: beas-2b, 72 h. An outline of the steps:
as §1

The test system of series [5] is CCRF-CEM. Kind of series: Cytotoxicity against human CCRF-CEM cells after 72 hrs by MTT assay. It is filed as functional. Conditions: for CC50: read-out: LC50 (the source's name). The procedure, abridged: as §1
Series [6] relates to HT-29. Kind of series: Cytotoxicity against human HT-29 cells after 72 hrs by MTT assay. The format is functional. Particulars: HT-29, 72 h; for CC50: read-out: LC50 (the source's name). An outline of the steps:
as §1

Turning to `COc1ccc(CNc2nc(SC)nc3ccccc23)cc1`, the GI50 (usually the concentration that inhibits growth by half) at 72 h in series [1] was determined as 85.6 µM; in series [4] it was 21.7 µM. Besides, the LC50 in series [1], in series [2] and in series [4] was above 100 µM each time. The TGI (as a rule, the concentration giving total growth inhibition) in series [1] is above 100 µM; in series [2], 85.1 µM; in series [3] it was above 100 µM; in series [4], 96.24 µM; in series [5] it was above 100 µM; in series [6], above 100 µM. In addition, the GI50 was determined as 30.9 µM in series [2], 93.7 µM in series [3], 93.7 µM in series [5] and 70.2 µM in series [6]. Further, the CC50 in series [3], in series [5] and in series [6] was above 100 µM each time.
With `CSc1nc(NCCCCCO)c2cccnc2n1`, the GI50 at 72 h in series [1] and in series [4] was above 100 µM each time. For the same compound, the LC50 in series [1], in series [2] and in series [4] was above 100 µM in each case. In addition, the TGI in series [1], in series [2], in series [3], in series [4], in series [5] and in series [6] was above 100 µM throughout. Moreover, the concentration for 50% growth inhibition (GI50) in series [2] is 48.9 µM; in series [3], above 100 µM; in series [5], above 100 µM; in series [6], 63.9 µM. In addition, the CC50 in series [3], in series [5] and in series [6] was above 100 µM throughout.
As to `CSc1nc(Nc2ccccc2)c2ccccc2n1`, the values for the GI50 at 72 h in series [1] and in series [4] were above 100 µM and 54.8 µM, respectively. Moreover, the LC50 in series [1], in series [2] and in series [4] was above 100 µM in each case. Besides, the TGI in series [1], in series [2], in series [3], in series [4], in series [5] and in series [6] was above 100 µM in each case. Further, the 50% growth inhibitory concentration (GI50) in series [2] stood at 78.4 µM; in series [3] it was 55.8 µM; in series [5], 74.6 µM; in series [6], 65.8 µM. Further, the CC50 in series [3], in series [5] and in series [6] was above 100 µM each time.
On to `C[Se]c1nc(N)c2ccccc2n1`, for which the GI50 at 72 h in series [1] was found to be 24.4 µM; in series [4] it was 23.6 µM. Moreover, the 50% lethal concentration (LC50) (usually the concentration lethal to half of the exposed cells or organisms) in series [1] is 93.68 µM; in series [2], above 100 µM; in series [4], 85.52 µM. The concentration for total growth inhibition (TGI) in series [1] was 59.04 µM; in series [2], above 100 µM; in series [3] it was 88.7 µM; in series [4], 54.56 µM; in series [5] it was above 100 µM; in series [6], 74.8 µM. Moreover, the GI50 stood at 46.5 µM in series [2], 18 µM in series [3], 65.1 µM in series [5] and 27.6 µM in series [6]. For the same compound, the CC50 in series [3], in series [5] and in series [6] was above 100 µM each time.
For `CSc1nc(NCCCCc2ccccc2)c2ccccc2n1`, the GI50 at 72 h stood at 28.5 µM in series [1] and 6.81 µM in series [4]. Besides, the LC50 was 78.6 µM in series [1], 95.9 µM in series [2] and above 100 µM in series [4]. Moreover, the concentration for total growth inhibition (TGI) is 53.55 µM in series [1]; 64 µM in series [2]; above 100 µM in series [3]; above 100 µM in series [4]; above 100 µM in series [5]; above 100 µM in series [6]. The GI50 in series [2] was 32 µM; in series [3] it was above 100 µM; in series [5], 47 µM; in series [6], above 100 µM. For the same compound, the CC50 in series [3], in series [5] and in series [6] was above 100 µM in each case.
As to `CCCCC[Se]c1nc(NCc2ccc(SC)cc2)c2ccccc2n1`, the GI50 at 72 h amounted to 57.4 µM in series [1] and 34.7 µM in series [4]. Moreover, the median lethal concentration (LC50) is above 100 µM in series [1], 95.3 µM in series [2] and above 100 µM in series [4]. The TGI in series [1] is above 100 µM; in series [2], 65 µM; in series [3], 81.3 µM; in series [4], 88.21 µM; in series [5], 83.9 µM; in series [6], above 100 µM. Also, the GI50 in series [2] was 34.7 µM; in series [3], 40.4 µM; in series [5], 35 µM; in series [6], 83.6 µM. The CC50 in series [3], in series [5] and in series [6] was above 100 µM throughout.
Regarding `C[Se]c1nc(NCc2ccccc2)c2ccccc2n1`, the GI50 at 72 h in series [1] is 3.72 µM; in series [4] it was 0.57 µM. Moreover, the LC50 in series [1] is 73.66 µM; in series [2] it was above 100 µM; in series [4], 78.3 µM. Further, the TGI in series [1] was 12.41 µM; in series [2] it was 67 µM; in series [3] it was above 100 µM; in series [4] it was 36.96 µM; in series [5] it was 61.6 µM; in series [6] it was 81 µM. Besides, the GI50 in series [2] was found to be 15.8 µM; in series [3], 74.6 µM; in series [5], 39.8 µM; in series [6], 42.8 µM. The CC50 in series [3] is above 100 µM; in series [5], 83.5 µM; in series [6] it was above 100 µM.
`[SeH]c1nc(NCc2ccccc2)c2ccccc2n1`: the concentration for 50% growth inhibition (GI50) at 72 h was found to be 20.8 µM in series [1] and 3.54 µM in series [4]. Besides, the LC50 in series [1], in series [2] and in series [4] was above 100 µM throughout. Also, the total growth inhibition concentration (TGI) in series [1] is 63.63 µM; in series [2] it was above 100 µM; in series [3], above 100 µM; in series [4] it was above 100 µM; in series [5] it was above 100 µM; in series [6], above 100 µM. The GI50 in series [2] was above 100 µM; in series [3], 31.2 µM; in series [5], above 100 µM; in series [6], 62.2 µM. Further, the CC50 in series [3], in series [5] and in series [6] was above 100 µM each time.
Turning to `COc1ccc(CNc2nc(S)nc3ccccc23)cc1`, the 50% growth inhibitory concentration (GI50) at 72 h amounted to 7.83 µM in series [1] and 6.13 µM in series [4]. The figures for the LC50 in series [1], in series [2] and in series [4] were 69.23 µM, 78.4 µM and 70.18 µM, respectively. The total growth inhibition concentration (TGI) turned out to be 36.55 µM in series [1]; 36.5 µM in series [2]; 45.5 µM in series [3]; 32.5 µM in series [4]; 41 µM in series [5]; 28.6 µM in series [6]. Also, the GI50 is 7.08 µM in series [2], 13.5 µM in series [3], 10.4 µM in series [5] and 6.49 µM in series [6]. The CC50 in series [3] was determined as 77.6 µM; in series [5] it was 71.6 µM; in series [6], 63.9 µM.
Consider `CCCCC[Se]c1nc(N)c2cccnc2n1`, for which the GI50 at 72 h was found to be 10.3 µM in series [1] and 16.3 µM in series [4]. For the same compound, the 50% lethal concentration (LC50) came out at 70.14 µM in series [1], 85 µM in series [2] and 73.48 µM in series [4]. Further, the TGI in series [1] came to 40.23 µM; in series [2], 53.8 µM; in series [3], 51 µM; in series [4] it was 44.89 µM; in series [5], 42.8 µM; in series [6] it was 20 µM. The GI50 in series [2] is 22.7 µM; in series [3], 8.78 µM; in series [5], 12.9 µM; in series [6], 5.91 µM. Also, the CC50 in series [3] came out at 98.5 µM; in series [5] it was 72.6 µM; in series [6] it was 62.1 µM.
As for `CSc1ccc(CNc2nc([SeH])nc3ccccc23)cc1`, the GI50 at 72 h in series [1] amounted to 6.84 µM; in series [4], 0.41 µM. The LC50 in series [1], in series [2] and in series [4] was above 100 µM in each case. Further, the total growth inhibition concentration (TGI) was 86.27 µM in series [1]; above 100 µM in series [2]; above 100 µM in series [3]; 58.21 µM in series [4]; above 100 µM in series [5]; above 100 µM in series [6]. Besides, the 50% growth inhibitory concentration (GI50) in series [2] was 48.1 µM; in series [3] it was 45.5 µM; in series [5] it was 71.9 µM; in series [6], 42.9 µM. Moreover, the CC50 in series [3], in series [5] and in series [6] was above 100 µM in each case.
As for `COc1cc([C@@H]2c3cc4c(cc3[C@@H](O[C@@H]3O[C@@H]5CO[C@@H](C)O[C@H]5[C@H](O)[C@H]3O)[C@H]3COC(=O)[C@H]23)OCO4)cc(OC)c1O` [ETOPOSIDE], the concentration for total growth inhibition (TGI) in series [2] is above 100 µM. In series [5], growth was halved (GI50) at 12.6 µM, the concentration for total growth inhibition (TGI) was determined as 50.1 µM and the CC50 was above 100 µM. For the same compound, in series [6], the TGI was above 100 µM and the CC50 was above 100 µM.
Turning to `[SeH]c1nc([SeH])c2cccnc2n1`, in series [1], the 50% growth inhibitory concentration (GI50) at 72 h was determined as 0.71 µM, the LC50 is 67.5 µM and the TGI was determined as 8.26 µM. For the same compound, in series [2], it took 9.83 µM to inhibit growth by half (GI50), the median lethal concentration (LC50) came out at 82.7 µM and the TGI amounted to 46.1 µM. In series [3], it took 4.03 µM to inhibit growth by half (GI50), the total growth inhibition concentration (TGI) is 7.93 µM and the CC50 is 68.4 µM.
